This is a sample that favours compounds with a hit; in the whole collection about 6.4% have one here.
MPTP block: permeability transition pore inhibition; inhibition, % at 10 µM; 360,000 tested, 1.4% active; isolated mouse mitochondria, Ca2+ swelling absorbance, 30 min;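 active = inhibition of 50% or more, scaled per plate between neutral and stimulator controls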
CHOP inh: inhibitors of CHOP induction in ER stress response; AID 2732; 220,000 tested, 3.8% active; inhibition, % at 10 µM; CHO-K1 CHOP-promoter luciferase, tunicamycin-induced, 15-18 h;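 active = compounds that reduced the stress-induced luciferase reporter signal by more than about 70% of percent inhibition, limit read from the data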
EBV gp42 block: EBV gp42 inhibition; inhibition, % (tested at 21.74 µM); Fluorescence polarization binding assay, mP read-out; 220,000 tested, 0.42% active; Q1HVG2; in the data active = inhibition above about 50%
Target sequence (Q1HVG2 whole entry, looked up): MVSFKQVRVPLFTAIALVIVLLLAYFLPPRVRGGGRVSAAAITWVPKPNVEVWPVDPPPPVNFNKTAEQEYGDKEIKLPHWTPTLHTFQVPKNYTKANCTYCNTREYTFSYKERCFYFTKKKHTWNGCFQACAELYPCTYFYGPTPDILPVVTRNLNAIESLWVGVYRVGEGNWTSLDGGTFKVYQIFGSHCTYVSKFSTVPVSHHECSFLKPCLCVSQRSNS
NR3A LBD binder: NR3A (human) ligand-binding domain modulation; NR3A LBD differential scanning fluorimetry, Tm shift; 0% = protein alone, 100% = glycine-bound protein; Tm shift relative to glycine control, % at 25 µM; 340,000 tested, 2.5% active; AID 1259313;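 active = melting temperature shift of at least 10% of the positive control shift, at one fixed dose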
Tb MetRS inh: blocks T. brucei methionyl-tRNA synthetase activity. inhibition, % at 11.9 µM. purified T. brucei MetRS, ATP depletion, Kinase-Glo luminescence. 360,000 tested, 0.4% active;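 active = inhibition above a per-plate cutoff of the control wells' mean inhibition plus 3 SD, cut at about 5.5% in these data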
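technique = Kinase-Glo luminescence, ATP depletion format | system = purified MetRS (methionyl-tRNA synthetase) enzyme from Trypanosoma brucei | timing = 15 min preincubation, 2 h reaction, all 25 °C | evaluation = percent inhibition versus plate control medians | dosing = single dose, 11.9 µM final nominal, 0.9% final DMSO | also added = substrates ATP, L-methionine and bulk Escherichia coli tRNA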
WT yeast gro inh: growth inhibition of WT yeast, mitochondrial fusion screen; mitochondrial fusion phenotypic screen, WT strain; inhibition, % at 10 µM; 190,000 tested, 2.1% active; AID 1362; in the data active = inhibition above about 58%; tested in S. cerevisiae
CHOP inh conf: confirmation of CHOP induction inhibitors; shares compounds with CHOP inh; CHO-CHOP promoter luciferase reporter, tunicamycin-induced, luminescence; inhibition, % at 10 µM; 2,100 tested, 45% active; AID 504437;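 active = mean of three repeat readings of reporter signal inhibition above a set limit, cut at about 70% in these data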
Numbers stand for hits; – = inactive; · = not tested or not shown.

SMILES	MPTP block	CHOP inh	EBV gp42 block	NR3A LBD binder	Tb MetRS inh	WT yeast gro inh	CHOP inh conf
COc1ccc(CN(CCC(c2ccc(F)cc2)C2CCOC(C)(C)C2)C(=O)c2ccco2)cc1 (stereo not given)	–	–	–	–	–	–	·
CC1CCCC(NCC(O)COC(c2ccc(F)cc2)c2ccc(F)cc2)C1C (stereo not given)	–	103	–	–	–	–	111
Cc1cccc(-n2c(-c3csc(C)c3)n[nH]c2=S)c1	–	–	–	–	–	–	·
COCCN(C(=O)Nc1ccc(F)cc1F)c1nc2ccccc2s1	–	·	·	–	–	·	·
C/C(=N\OCc1ccc(C#N)cc1)c1ccccc1	–	–	–	–	–	–	·
O=C(NCC1OCCc2ccccc21)c1ccc(NC(=O)c2ccc(Cl)cc2)cc1 (stereo not given)	–	103	–	–	–	–	–
O=C(Nc1nnc(COc2ccc(F)cc2)s1)Nc1ccccc1F	–	99.2	–	–	–	·	–
O=c1[nH]c(/C=C/c2cccc3ccccc23)nc2ccccc12	–	–	–	–	–	–	·
Nc1nc2ccccc2[nH]1	–	·	·	–	–	·	·
CC12CCC(=O)N1C(C(=O)NNC(=O)c1ccccc1Cl)CS2 (stereo not given)	–	·	·	–	–	·	·
CCN(CC)C(=O)CSc1nnc(-c2ccccc2)n1N	–	–	–	–	–	–	·
Cc1ncc(CN2CCCC(C(=O)Nc3ccc(-c4cscn4)cc3)C2)cn1 (stereo not given)	–	·	·	–	–	·	·
Cc1ccccc1NC(=O)CSc1nc(N)c(C#N)c(-c2cccs2)c1C#N	–	105.2	–	–	8.1	–	–
O=C1NC[C@@H](Cc2cccc3ccccc23)N(CCc2cc(C(F)(F)F)cc(C(F)(F)F)c2)C1=O	–	97	–	–	–	·	133
CCN=C1NN=C(c2cc(C)n(Cc3ccco3)c2C)CS1	–	97	–	–	–	–	98
COc1ccc(-c2csc(NC(=O)c3cccc(N4C(=O)CCC4=O)c3)n2)cc1OC	–	·	·	–	–	·	·
COc1cc(/C=N/NC(=O)C2COc3ccccc3O2)ccc1O (stereo not given)	–	–	–	–	–	·	·
CC(C)(C)C(=O)Nc1cccc(-c2nc3ccccc3[nH]2)c1	–	–	–	–	–	–	·
C#CC(=O)N(c1cc(OC)ccc1OC)C(C(=O)NC1CCCC1)c1cccs1 (stereo not given)	–	108.5	–	–	–	–	110.8
O=C(Cn1c2c(sc1=O)C1c3ccccc3OCC1CS2)Nc1ccc(Cl)c(Cl)c1 (stereo not given)	–	99.4	–	23.6	–	–	–
C=CCn1nnnc1SCC(=O)Nc1ccc(C(=O)OC)cc1	–	·	·	–	–	·	·
Cc1ccc(-n2ccc(=O)c(-c3ccnc(SCc4cccc(Cl)c4)n3)n2)cc1	–	98	–	–	–	–	–
COc1ccc(/C=C(\NC(=O)c2ccco2)C(=O)NCCc2nc3ccccc3[nH]2)cc1	–	–	–	–	–	·	·
Cc1cc(/C=N/Nc2nc(N)ncc2[N+](=O)[O-])c(C)n1-c1cccc(C(F)(F)F)c1	·	98.0	–	·	·	·	95.9
O=C1c2sc3nc4ccccc4n3c2C(=O)N1c1ccccc1Cl	–	106	–	–	–	–	–
SMILES	MPTP block	CHOP inh	EBV gp42 block	NR3A LBD binder	Tb MetRS inh	WT yeast gro inh	CHOP inh conf
COc1ccc(NC(=O)c2cc3n(n2)C(C(F)(F)F)CC(c2ccco2)N3)cc1 (stereo not given)	–	–	–	–	–	–	·
CC(=O)Nc1ccc(NC2=C/C(=N/S(=O)(=O)c3cccs3)c3ccccc3C2=O)cc1	–	107	–	–	–	–	–
Cc1ccc(-n2nnnc2CCl)cc1	–	108	–	–	–	–	–
Cc1cc(C)c2c(CC(=O)Nc3ccc(Cl)cn3)coc2c1	–	97	–	–	–	–	–
Cc1cc(C(=O)Nc2ccc(C)c(C)c2)n(-c2ccccc2)n1	–	·	·	–	–	·	·
Nc1cccc2c1C(=O)N(C(=O)/C=C/c1ccc(F)cc1)C2=O	–	102.9	–	–	–	–	–
CC(C)C[C@H](N)c1nnc(S(=O)(=O)Cc2ccc(F)cc2)o1	–	103	–	–	–	–	–
O=c1[nH]c(-c2ccc3c(c2)OCO3)nc2c1sc(=S)n2-c1ccccc1	–	–	–	–	–	–	·
Oc1ccccc1-c1cc(-c2ccccc2Cl)[nH]n1	–	99	–	–	–	–	–
CCCCS(=O)(=O)N1CCC(C(=O)Oc2ccccc2OC)CC1	–	·	·	–	–	·	·
O=S(=O)(N[C@@H]1C[C@H]2CC[C@@H]1C2)c1cccs1	–	–	–	–	–	–	·
CN(C)c1ccc(C(CNS(=O)(=O)c2ccc(F)cc2)c2c[nH]c3ccccc23)cc1 (stereo not given)	–	107.0	–	15.9	–	–	–
C/C(=N\NC(=O)c1nn(C)c(C)c1Br)c1ccc(NC(=O)c2ccoc2C)cc1	–	100.2	–	–	–	–	114.7
O=C(/C=C/c1cccc(Cl)c1)NCCN1CCOCC1	–	–	–	–	–	–	·
Cc1ccc(NC(=O)C(=O)NCC2OCCc3ccccc32)cc1 (stereo not given)	–	105	–	–	–	–	102
O=C(C1=C[C@H](c2ccccc2)C[C@H](OCc2ccc(CO)cc2)O1)N1CCN(Cc2ccc3c(c2)OCO3)CC1	–	–	–	–	–	–	·
NC(=O)CC(NC(=O)Cc1cccc2ccccc12)c1ccc(N2CCC(Cc3ccccc3)CC2)c([N+](=O)[O-])c1 (stereo not given)	–	·	·	–	–	·	·
O=S(=O)(/N=S1/CC=CCN1S(=O)(=O)c1ccccc1)c1ccccc1 (stereo not given)	–	104	–	–	–	–	–
CCN(c1ccccc1)S(=O)(=O)c1ccc(C(=O)Nc2ccncc2)cc1	–	·	·	–	–	·	·
CC(C)COC(=O)c1cccc2c1-c1ccccc1/C2=N\O	–	101	–	–	–	62	–
Oc1ccc(Oc2ccc3c(C(F)(F)F)cc(C(F)(F)F)nc3n2)cc1	–	98	–	–	–	–	101
Cc1cc(=O)[nH]c(-c2ccccc2O)n1	–	–	–	–	–	–	·
COc1ccccc1NC(=O)Nc1nc(C(N)Cc2ccc(Cl)cc2)cs1 (stereo not given)	–	·	·	·	–	·	·
